Test results taken from the RNAGym collection of RNA variant scans (doi:10.1126/science.aae0568).
This sample holds only a part of the variants without activity.

B1: tRNA (parent)
chain: GUUCCGUUGGCGUAAUGGUAACGCGUCUCCCUCCUAAGGAGAAGACUGCGGGUUCGAGUCCCGUACGGAACG

Variants of: B1
Test: yeast fitness relative to wild type (ratio to wild type); higher = fitter; tRNA-Arg(CCU), competitive growth, 37 C, YPD
Summary of the method: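 A pool of Saccharomyces cerevisiae strains, each with a tRNA-Arg(CCU) gene variant at the native genomic locus, was competed in YPD at 37°C for 24 hours across six parallel replicates. The variants had been chemically synthesised at a 3% per-site mutation rate over 69 sites, and gene amplicons before and after competition were read by 100-nucleotide paired-end sequencing. Darwinian fitness relative to wild type rested on changes in genotype frequencies. Genotypes required ≥ 100 starting reads, and estimates < 0.5 were set to 0.5.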

Variant	yeast fitness
C5U U28G A42U	≤ 0.5
G6A C11G A45U A57G A70G	≤ 0.5
C5U U26G C33G G50C	≤ 0.5
C5U U28A A69C	0.541
G6A C11A C46G	≤ 0.5
C5U U28C A36C A40C A42U	≤ 0.5
G6A A20C C46G	0.696
C5U U47A G48C G51A C61A	0.564
G6A A20U C46A C55G	≤ 0.5
G6A A69C	0.866
G6A C11A U16C U32G C49G C55A	≤ 0.5
G6A C11A A57C G68A	0.549
C5U U35C C62U G68C	≤ 0.5
G6A A43C C62A	0.551
G6A A15C A36C A42U A43G C55G C61U	≤ 0.5
G6A A20G A36G C49G	≤ 0.5
G6A A20C C61G G68C	≤ 0.5
G6A A14C G58A	0.613
G6A A40C G41C G68C	≤ 0.5
G6A A36U C66A G68C	≤ 0.5
G6A A20G A45G	0.803
C5U U32A C34A A65C	≤ 0.5
G6A A20U C27A A57U C62A	≤ 0.5
C5U U47G G50C	0.575

Variant	yeast fitness
G6A C11A C66U	0.592
G6A A14G C33A G39C	≤ 0.5
G6A C11A C61A	≤ 0.5
G6A A40U U53A C61A A65U A69U	0.511
C5U U35A G48C C61U	0.57
G6A	0.965
G6A A42U C62A	0.53
G6A C11G C61G	≤ 0.5
G6A A15U U59A G68C	≤ 0.5
G6A A36C A37G G52A A70U	≤ 0.5
G6A A14U C31G G38A	≤ 0.5
G6A A36G A43C A69C	≤ 0.5
G6A A42G	0.848
G6A A42U	0.784
G6A A42C	0.894
G6A A14U A57G U64G	≤ 0.5
G6A A37C A40G	≤ 0.5
C5U U35G U47A G48A A65U	0.557
G6A C11A C49U A65G	≤ 0.5
C5U U35C A36G	0.801
C5U U35A A36G	0.673
C5U U35G A65U	0.576
G6A C11G A37C C60A A70G	≤ 0.5
G6A C11A C22G	≤ 0.5

Variant	yeast fitness
G6A A14G C49U	0.57
G6A A57U G68U A70G	≤ 0.5
G6A A15G C46U C66U	0.77
G6A A20G C49A	0.616
G6A A45C A70G	0.536
G6A C11U C22G	0.555
G6A A37U A40C	≤ 0.5
G6A C11A U32A C34G G58A	≤ 0.5
G6A A14C A42U G56A G63C	0.511
C5U U32C A70U	0.66
G6A C11U C55U	0.814
G6A C11A A20G C62A	≤ 0.5
C5U U32C A57C	0.583
G6A A15C A36U A65C	≤ 0.5
C5U U26C A36C U64A	≤ 0.5
G6A A40G A42G U59C	0.675
C5U U28C C61U	0.705
G6A A20C C34A A45U C46U A57C	≤ 0.5
G6A A20G C60G	≤ 0.5
G6A C11A A14C U19C U32A A42C	0.664
G6A C11U C62A A65U C66U	≤ 0.5
G6A A15C U16A A21G U26A C30U C61A A69U	≤ 0.5
G6A A20C C66A	0.549
G6A C11A U47C	≤ 0.5

Variant	yeast fitness
G6A A21G	0.965
G6A A21C C33G	≤ 0.5
C5U U32G A36U	≤ 0.5
G6A A21G G23A G58C	≤ 0.5
G6A A20G C24U	0.612
G6A A15U G23A	0.525
C5U U32G G63C C66U	≤ 0.5
C5U U32C A42G	0.531
G6A A20G	0.897
G6A C11U C34G	0.567
G6A A15C C27A C61G A70U	0.579
G6A A20G A21G C29G	≤ 0.5
C5U U28G A40C	0.613
G6A A15G A65U	0.607
G6A A21G C46A C55U G56A	≤ 0.5
C5U U26G G58A	0.924
G6A A14U A15U C31G	0.668
G6A A20C G23C C27A	≤ 0.5
C5U U35C A69U	0.536
G6A A15G U54G C55U	≤ 0.5
C5U U64A G67U	≤ 0.5
G6A A21U C62U	≤ 0.5
G6A A15C C22G A43C G50A	≤ 0.5
C5U U32G A36U G68C	≤ 0.5

Variant	yeast fitness
C5U U47A	1.06
G6A A20C A70U	0.739
G6A A36U A37G A40C C66U	≤ 0.5
G6A A42G C61G C66A	≤ 0.5
G6A C11U C49G C62U	≤ 0.5
G6A A57U	0.629
G6A A57G	0.929
G6A A57C	0.627
G6A C11U C33U U64C A70C	≤ 0.5
G6A C11A U19A A69U	0.577
G6A A21C C49A A70G	≤ 0.5
G6A C11U G23A C46A C55A	≤ 0.5
G6A A21G C49U	0.791
G6A A15G U28G A42U G48A	≤ 0.5
G6A C11U A69U	0.707
G6A A14G C31U A36G	≤ 0.5
G6A A45U G48A C55A	≤ 0.5
G6A C11A A40G	≤ 0.5
G6A A57C A65C	0.541
G6A A14C G41A A42U G56A G63C	0.665
G6A A20U C49U G50U	≤ 0.5
G6A A21C A42G	0.692
C5U U26C	0.862
G6A A20C A40C A42U G56A C66G	≤ 0.5

Variant	yeast fitness
G6A A14U C55A	0.552
C5U U53G	0.617
G6A C11A A40G G56C A65C G67A	≤ 0.5
G6A A45C C55G C61U	≤ 0.5
C5U U28C C29G	≤ 0.5
G6A C11G A21C C22G C30G A45U	≤ 0.5
G6A A37U C62U	≤ 0.5
G6A A45C C46G G51C	≤ 0.5
G6A A45G	0.928
C5U U32C G39A C60U C61G G68C	≤ 0.5
G6A A42C A70G	≤ 0.5
G6A C11A A40G G56C	≤ 0.5
G6A A65C	0.945
C5U U32C C33U C62U A65G	≤ 0.5
C5U U28C C46A C66G	0.534
G6A A21C U47A C61A A70C	≤ 0.5
G6A A40U C46A	0.657
C5U U47A G48C G51A	≤ 0.5
G6A A42C U53G G67C	≤ 0.5
G6A A14G C24A C31U A40U A70G	≤ 0.5
G6A A15C C27A C61G U64C A70U	≤ 0.5
G6A A14U A57G U59C	≤ 0.5
G6A A37C	0.824
C5U U53G C62A	≤ 0.5

Variant	yeast fitness
C5U U28G C29U G50C	≤ 0.5
G6A C11A C24U	≤ 0.5
G6A A20G C31G C46U G67A	≤ 0.5
G6A A36C A40U	≤ 0.5
C5U U47C G51A	0.548
G6A A14U U64G	0.664
G6A A57C A65C A70C	0.609
G6A A15C C22U C33G C62A G63C	0.753
G6A C11U C27A	0.719
G6A C11G G17U G38A A43U U54A	≤ 0.5
C5U U28C C29G C61U	0.563
G6A C11G A21G C27G C29U U35G G56C G63A U64C G67C	≤ 0.5
C5U U32G C33G	≤ 0.5
G6A C11A A37G G68C	0.562
G6A A14C A42U G63C	≤ 0.5
G6A A40U C55G G63C	≤ 0.5
G6A A36U C49G C62U	≤ 0.5
G6A A40G	0.842
C5U U32C C49G G68C	0.593
G6A A20U G25A	0.574
C5U U28G C30G A40C A42U	≤ 0.5
G6A A15C A20G	≤ 0.5
G6A A15C A20U	0.56
